Data as given in ChEMBL document CHEMBL1124712, “Pre- and postsynaptic dopaminergic activities of indolizidine and quinolizidine derivatives of 3-(3-hydroxyphenyl)-N-(n-propyl)piperidine (3-PPP). Further developments of a dopamine receptor model” (J Med Chem, 1990).
Activity calls are given as the source filed them. The rule behind the calls is not given here.

Assays:
D(2) dopamine receptor [1] = target: T1, D(2) dopamine receptor (Rattus norvegicus, UniProt P61169); experiment: In vitro inhibition of [3H]spiperone binding to Dopamine receptor D2 in rat striatal membranes; assay type: cell membranes, Membrane
T1 sequence (P61169 whole entry): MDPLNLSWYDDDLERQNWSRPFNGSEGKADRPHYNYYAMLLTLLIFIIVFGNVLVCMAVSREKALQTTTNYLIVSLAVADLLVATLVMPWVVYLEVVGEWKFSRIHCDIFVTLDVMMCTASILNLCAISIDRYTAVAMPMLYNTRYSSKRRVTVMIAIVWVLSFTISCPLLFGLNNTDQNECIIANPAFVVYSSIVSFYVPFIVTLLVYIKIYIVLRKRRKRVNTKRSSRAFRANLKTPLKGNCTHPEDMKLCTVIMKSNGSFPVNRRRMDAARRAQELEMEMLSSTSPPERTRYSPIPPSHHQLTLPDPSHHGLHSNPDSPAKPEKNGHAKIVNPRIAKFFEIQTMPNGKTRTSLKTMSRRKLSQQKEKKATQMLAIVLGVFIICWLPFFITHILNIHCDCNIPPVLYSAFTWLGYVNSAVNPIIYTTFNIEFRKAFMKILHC

Rattus norvegicus [2] = experiment: Locomotor activity in reserpine-pretreated ratat the dose of 50 umol/kg; Accumulation counts/30 min; assay type: functional
Rattus norvegicus [3] = experiment: DOPA accumulation in normal rat limbic region at 100 umol/kg expressed as percent of control; assay type: functional, Limbic system
Rattus norvegicus [4] = experiment: Locomotor activity in normal rat at 100 umol/kg expressed as percent of control; assay type: functional
Procedure, shortened: (§1)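 Untreated rats were given the test drug sc. Locomotor activity was recorded with motility meters and expressed as percent of controls, with significance by Student's t test (p < 0.05).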

Rattus norvegicus [5] = experiment: DOPA accumulation in normal rat cortex at 100 umol/kg expressed as percent of control; assay type: functional
Rattus norvegicus [6] = experiment: DOPA accumulation in normal rat striatal region at 100 umol/kg expressed as percent of control; assay type: functional
D(2) dopamine receptor [7] = target: T1, D(2) dopamine receptor; experiment: In vitro inhibition of [3H]N-0437 binding to Dopamine receptor D2 in rat striatal membranes; assay type: cell membranes, Membrane
Rattus norvegicus [8] = experiment: Locomotor activity in reserpine-pretreated rat at the dose of 100 umol/kg; Accumulation counts/30 min; assay type: functional
Rattus norvegicus [9] = experiment: DOPA accumulation in reserpine-pretreated rat cortex after subcutaneous administration of 50 umol/kg; Inactive; assay type: functional, organism-based
Rattus norvegicus [10] = experiment: DOPA accumulation in normal rat striatal region at 50 umol/kg expressed as percent of control; Inactive; assay type: functional, organism-based
Rattus norvegicus [11] = experiment: Locomotor activity in normal rat at 50 umol/kg expressed as percent of control; assay type: functional; procedure, shortened: as §1
Rattus norvegicus [12] = experiment: DOPA accumulation in normal rat limbic region at 50 umol/kg expressed as percent of control; Inactive; assay type: functional, organism-based; details: Limbic system
Rattus norvegicus [13] = experiment: DOPA accumulation in reserpine-pretreated rat limbic region after subcutaneous administration of 50 umol/kg; Range is 0.44-3.5; assay type: functional; details: Limbic system, sc
Rattus norvegicus [14] = experiment: DOPA accumulation in normal rat cortex at 50 umol/kg expressed as percent of control; assay type: functional
Rattus norvegicus [15] = experiment: Locomotor activity in reserpine-pretreated rat at the dose of 50 umol/kg; Accumulation counts/30 min; assay type: functional
Rattus norvegicus [16] = experiment: DOPA accumulation in reserpine-pretreated rat limbic region after subcutaneous administration of 50 umol/kg; Inactive; assay type: functional, organism-based; details: Limbic system
Rattus norvegicus [17] = experiment: Locomotor activity in normal rat at 12.5 umol/kg expressed as percent of control; assay type: functional; procedure, shortened: as §1
Rattus norvegicus [18] = experiment: DOPA accumulation in reserpine-pretreated rat striatal region after subcutaneous administration of 50 umol/kg; Inactive; assay type: functional, organism-based
Rattus norvegicus [19] = experiment: DOPA accumulation in normal rat limbic region at 12.5 umol/kg expressed as percent of control; assay type: functional, Limbic system
Rattus norvegicus [20] = experiment: DOPA accumulation in normal rat striatal region at 12.5 umol/kg expressed as percent of control; assay type: functional
Rattus norvegicus [21] = experiment: DOPA accumulation in normal rat cortex at 12.5 umol/kg expressed as percent of control; Inactive; assay type: functional, organism-based
Rattus norvegicus [22] = experiment: Locomotor activity in normal rat at 25 umol/kg expressed as percent of control; assay type: functional; procedure, shortened: as §1
Rattus norvegicus [23] = experiment: Locomotor activity in normal rat at 3.1 umol/kg expressed as percent of control; assay type: functional; procedure, shortened: as §1
Rattus norvegicus [24] = experiment: Locomotor activity in reserpine-pretreated ratat the dose of 213 umol/kg; Accumulation counts/30 min; assay type: functional
Rattus norvegicus [25] = experiment: DOPA accumulation in reserpine-pretreated rat limbic region after subcutaneous administration; assay type: functional; details: Limbic system, sc
Rattus norvegicus [26] = experiment: DOPA accumulation in normal rat striatal region at 27 umol/kg expressed as percent of control; assay type: functional
Rattus norvegicus [27] = experiment: DOPA accumulation in reserpine-pretreated rat cortex after subcutaneous administration; Inactive; assay type: functional, organism-based
Rattus norvegicus [28] = experiment: DOPA accumulation in normal rat cortex at 27 umol/kg expressed as percent of control; Inactive; assay type: functional, organism-based
Rattus norvegicus [29] = experiment: DOPA accumulation in normal rat cortex at 213 umol/kg expressed as percent of control; Inactive; assay type: functional, organism-based
Rattus norvegicus [30] = experiment: DOPA accumulation in normal rat limbic region at 213 umol/kg expressed as percent of control; assay type: functional, Limbic system
Rattus norvegicus [31] = experiment: Locomotor activity in normal rat at 0.8 umol/kg expressed as percent of control; assay type: functional
Rattus norvegicus [32] = experiment: DOPA accumulation in reserpine-pretreated rat striatal region after subcutaneous administration; assay type: functional; details: sc
Rattus norvegicus [33] = experiment: Locomotor activity in normal rat at 213 umol/kg expressed as percent of control; assay type: functional
Rattus norvegicus [34] = experiment: DOPA accumulation in normal rat striatal region at 50 umol/kg expressed as percent of control; assay type: functional
Rattus norvegicus [35] = experiment: DOPA accumulation in normal rat limbic region at 50 umol/kg expressed as percent of control; assay type: functional, Limbic system
Rattus norvegicus [36] = experiment: DOPA accumulation in normal rat cortex at 50 umol/kg expressed as percent of control; Inactive; assay type: functional, organism-based
Rattus norvegicus [37] = experiment: DOPA accumulation in normal rat limbic region at 0.8 umol/kg expressed as percent of control; assay type: functional, Limbic system
Rattus norvegicus [38] = experiment: DOPA accumulation in normal rat striatal region at 0.8 umol/kg expressed as percent of control; assay type: functional
Rattus norvegicus [39] = experiment: Locomotor activity in reserpine-pretreated ratat the dose of 13 umol/kg; Accumulation counts/30 min; assay type: functional
Rattus norvegicus [40] = experiment: DOPA accumulation in normal rat cortex at 0.8 umol/kg expressed as percent of control; Inactive; assay type: functional, organism-based
Rattus norvegicus [41] = experiment: DOPA accumulation in normal rat limbic region at 27 umol/kg expressed as percent of control; assay type: functional, Limbic system
Rattus norvegicus [42] = experiment: Locomotor activity in normal rat at 1.6 umol/kg expressed as percent of control; assay type: functional
Rattus norvegicus [43] = experiment: DOPA accumulation in normal rat striatal region at of 50 umol/kg expressed as percent of control; assay type: functional
Rattus norvegicus [44] = experiment: DOPA accumulation in normal rat cortex at of 50 umol/kg expressed as percent of control; assay type: functional
Rattus norvegicus [45] = experiment: DOPA accumulation in reserpine-pretreated rat striatal region after subcutaneous administration of 50 umol/kg; Range is 1.7-4; assay type: functional; details: sc
Rattus norvegicus [46] = experiment: DOPA accumulation in reserpine-pretreated rat limbic region after subcutaneous administration of 50 umol/kg; Range is 1.1-6.5; assay type: functional; details: Limbic system, sc

In the case of Oc1cccc(C2CCCN3CCCCC23)c1 (configuration not stated), the IC50 (D(2) dopamine receptor [1]) is reported as 13 µM, the Locomotor activity (Rattus norvegicus [2]) is reported as 14 and the Control (Rattus norvegicus [3]) is reported as 61%. The Control (Rattus norvegicus [4]) was 142%, the Control (Rattus norvegicus [5]) was 48% and the Control (Rattus norvegicus [6]) was 54%. It also gave an IC50 (D(2) dopamine receptor [7]) of 580 nM.
O=C(O)C(=O)O.Oc1cccc(C2CCC3CCCCN3C2)c1 (configuration not stated) showed an IC50 (D(2) dopamine receptor [1]) of 40 µM, a Control (Rattus norvegicus [3]) of 69% and a Control (Rattus norvegicus [4]) of 220%. It also gave a Locomotor activity (Rattus norvegicus [8]) of 262, a Control (Rattus norvegicus [5]) of 62% and a Control (Rattus norvegicus [6]) of 56%. It also gave an IC50 (D(2) dopamine receptor [7]) of 7900 nM.
Oc1cccc(C2CCCN3CCCC23)c1 (racemic) was tested, and the IC50 (D(2) dopamine receptor [1]) was 3.8 µM, the ED50 (Rattus norvegicus [9]) was “inactive” and the Control (Rattus norvegicus [10]) was “inactive”. For the same compound, the Control (Rattus norvegicus [11]) was 48%, the Control (Rattus norvegicus [12]) was “inactive” and the ED50 (Rattus norvegicus [13]) was 0.44 µmol/kg. It also gave a Control (Rattus norvegicus [14]) of 57%, a Locomotor activity (Rattus norvegicus [15]) of 13 and an IC50 (D(2) dopamine receptor [7]) of 75 nM.
In the case of Oc1cccc(C2=CCCN3CCCCC23)c1 (configuration not stated), the IC50 (D(2) dopamine receptor [1]) is reported as 5.3 µM, the ED50 (Rattus norvegicus [9]) is reported as “inactive” and the Locomotor activity (Rattus norvegicus [2]) is reported as 8. The ED50 (Rattus norvegicus [16]) was “inactive”, the Control (Rattus norvegicus [17]) was 45% and the ED50 (Rattus norvegicus [18]) was “inactive”. The Control (Rattus norvegicus [19]) was 165%, the Control (Rattus norvegicus [20]) was 200% and the Control (Rattus norvegicus [21]) was “inactive”. For the same compound, the Control (Rattus norvegicus [22]) was 51%, the Control (Rattus norvegicus [23]) was 82% and the IC50 (D(2) dopamine receptor [7]) was 320 nM.
With CCCN1CCC[C@@H](c2cccc(O)c2)C1 [PRECLAMOL] the Locomotor activity (Rattus norvegicus [24]) was 12, the ED50 (Rattus norvegicus [25]) was 0.8 µmol/kg and the Control (Rattus norvegicus [26]) was 147%. For the same compound, the ED50 (Rattus norvegicus [27]) was “inactive”, the Control (Rattus norvegicus [28]) was “inactive” and the Control (Rattus norvegicus [29]) was “inactive”. For the same compound, the Control (Rattus norvegicus [30]) was 95%, the Control (Rattus norvegicus [31]) was 74% and the ED50 (Rattus norvegicus [32]) was 1.7 µmol/kg. The Control (Rattus norvegicus [33]) was 40%.
Oc1cccc([C@@H]2CCCN3CCCC23)c1 (some centres not stated) was tested, and the IC50 (D(2) dopamine receptor [1]) was 6.5 µM, the Control (Rattus norvegicus [34]) was 245% and the Control (Rattus norvegicus [35]) was 153%. The Control (Rattus norvegicus [11]) was 72%, the Control (Rattus norvegicus [36]) was “inactive” and the Locomotor activity (Rattus norvegicus [15]) was 21. For the same compound, the Control (Rattus norvegicus [23]) was 135% and the IC50 (D(2) dopamine receptor [7]) was 170 nM.
In the case of CCCN1CCC[C@H](c2cccc(O)c2)C1, the ED50 (Rattus norvegicus [25]) is reported as 1 µmol/kg, the Control (Rattus norvegicus [37]) is reported as 86% and the Control (Rattus norvegicus [26]) is reported as 45%. For the same compound, the Control (Rattus norvegicus [38]) was 81%, the ED50 (Rattus norvegicus [27]) was “inactive” and the Control (Rattus norvegicus [28]) was “inactive”. The Locomotor activity (Rattus norvegicus [39]) was 78, the Control (Rattus norvegicus [40]) was “inactive” and the Control (Rattus norvegicus [41]) was 40%. It also gave a Control (Rattus norvegicus [42]) of 75%, an ED50 (Rattus norvegicus [32]) of 1.3 µmol/kg and a Control (Rattus norvegicus [33]) of 230%.
Oc1cccc([C@H]2CCCN3CCCC23)c1 (some centres not stated) gave an IC50 (D(2) dopamine receptor [1]) of 4.9 µM, a Control (Rattus norvegicus [35]) of 46% and a Control (Rattus norvegicus [17]) of 42%. The Control (Rattus norvegicus [43]) was 46%, the Control (Rattus norvegicus [11]) was 83% and the Control (Rattus norvegicus [44]) was 37%. It also gave an ED50 (Rattus norvegicus [45]) of 1.7 µmol/kg, a Locomotor activity (Rattus norvegicus [15]) of 25 and an ED50 (Rattus norvegicus [46]) of 1.1 µmol/kg. For the same compound, the IC50 (D(2) dopamine receptor [7]) was 45 nM.
For CCCN(CCc1ccsc1)C1CCc2c(O)cccc2C1 (configuration not stated), the IC50 (D(2) dopamine receptor [1]) was 0.0088 µM and the IC50 (D(2) dopamine receptor [7]) was 0.62 nM.
